Assay results: ChEMBL document CHEMBL4680123, “Synthesis of novel 3-halo-3-nitroflavanones and their activities as DNA methyltransferase inhibitors in cancer cells” (Eur J Med Chem, 2020)
The source made the active and inactive calls. The rule behind the calls is not given here.

Key:
[1] = test system: KG-1; assay: Cytotoxicity against human KG-1 cells assessed as reduction in cell viability measured after 72 hrs by APTlite one step luminescence assay; assay type: functional, cell-based; settings: KG-1, 72 h
[2] = molecular target: DNA (cytosine-5)-methyltransferase 3B (Homo sapiens) (UniProt Q9UBC3); assay: Inhibition of human DNMT3B in human KG-1 cells expressing cmv-firefly luciferase assessed as increase in luminescence incubated for 24 hrs by luciferase reporter gene assay relative to control; assay type: cell-based; settings: dose 3.2-10 µM
In short: (§1)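 KG-1 cells stably carrying firefly luciferase under a 50% methylated CMV promoter were seeded at 20 000 cells/well. They were exposed to compound (3.2–10 µM range) or DMSO for 24 h, then luciferase was quantified by One-Glo luminescence. Result is fold induction over DMSO control. Mean of three experiments with standard error.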

[3] = molecular target: DNA (cytosine-5)-methyltransferase 3B (Homo sapiens) (UniProt Q9UBC3); assay: Inhibition of human DNMT3B in human KG-1 cells expressing cmv-firefly luciferase assessed as increase in luminescence at 5 uM incubated for 24 hrs by luciferase reporter gene assay relative to control; assay type: cell-based; in short: as §1
[4] = Chemical stability of compound in DNMT3A-c enzyme buffer assessed as half life at 1 mM by HPLC analysis; assay type: physicochemical
In short: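 Followed over 15 h by reverse-phase HPLC (H2O/acetonitrile gradient with 0.1% formic acid), detection at 250 nm. Remaining compound taken from HPLC peak area. Mean of at least two experiments.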

[5] = test system: HCT-116; assay: Cytotoxicity against human HCT-116 cells assessed as reduction in cell viability measured after 72 hrs by APTlite one step luminescence assay; assay type: functional, cell-based; settings: HCT-116, 72 h
In short: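 KG-1 cells were seeded at 2x10^4 cells/ml in RPMI-1640 with 15% FCS, and HCT116 cells at 1.5x10^4 cells/ml in MEM with HEPES, L-glutamine and 10% FCS, at 37 °C, 5% CO2. Compound was given at 3.2x10-9 to 1x10-5 M on day 0 and again on days 2 and 3. ATP-luminescence read-out on day 4. EC50 is the concentration giving 50% viability loss versus untreated cells. Mean of at least two independent experiments run in duplicate.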

[6] = molecular target: DNA (cytosine-5)-methyltransferase 3A (Homo sapiens) (UniProt Q9Y6K1); assay: Inhibition of human DNMT3A catalytic domain expressed in Escherichia coli Rosetta-gamiTM 2(DE3) pLysS competent cells using biotinylated 6-FAM double strand DNA comprising unique CpG site […] incubated for 1 hrs by fluorescence based assay
[7] = molecular target: DNA (cytosine-5)-methyltransferase 3B (Homo sapiens) (UniProt Q9UBC3); assay: Inhibition of human DNMT3B in human KG-1 cells expressing cmv-firefly luciferase assessed as increase in luminescence upto 10 uM incubated for 24 hrs by luciferase reporter gene assay relative to control; assay type: cell-based; settings: dose microM <=10, time 24.0 hrs
In short: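 KG-1 cells stably carrying firefly luciferase (luc+) under a 50%-methylated CMV promoter, seeded at 20 000 cells/well. Treated 24 h with compound (3.2–10 µM) or DMSO. Luciferase quantified by One-Glo luminescence and expressed as fold induction over DMSO control. Mean of three experiments with standard error.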

[8] = molecular target: DNA (cytosine-5)-methyltransferase 3A (Homo sapiens) (UniProt Q9Y6K1); assay: Inhibition of human DNMT3A catalytic domain expressed in Escherichia coli Rosetta-gamiTM 2(DE3) pLysS competent cells using biotinylated 6-FAM double strand DNA comprising unique CpG site […] at 32 uM incubated for 1 hrs by fluorescence based assay

DNA (cytosine-5)-methyltransferase 3A (Homo sapiens), sequence (Q9Y6K1 whole entry, looked up, the tested form may be a part): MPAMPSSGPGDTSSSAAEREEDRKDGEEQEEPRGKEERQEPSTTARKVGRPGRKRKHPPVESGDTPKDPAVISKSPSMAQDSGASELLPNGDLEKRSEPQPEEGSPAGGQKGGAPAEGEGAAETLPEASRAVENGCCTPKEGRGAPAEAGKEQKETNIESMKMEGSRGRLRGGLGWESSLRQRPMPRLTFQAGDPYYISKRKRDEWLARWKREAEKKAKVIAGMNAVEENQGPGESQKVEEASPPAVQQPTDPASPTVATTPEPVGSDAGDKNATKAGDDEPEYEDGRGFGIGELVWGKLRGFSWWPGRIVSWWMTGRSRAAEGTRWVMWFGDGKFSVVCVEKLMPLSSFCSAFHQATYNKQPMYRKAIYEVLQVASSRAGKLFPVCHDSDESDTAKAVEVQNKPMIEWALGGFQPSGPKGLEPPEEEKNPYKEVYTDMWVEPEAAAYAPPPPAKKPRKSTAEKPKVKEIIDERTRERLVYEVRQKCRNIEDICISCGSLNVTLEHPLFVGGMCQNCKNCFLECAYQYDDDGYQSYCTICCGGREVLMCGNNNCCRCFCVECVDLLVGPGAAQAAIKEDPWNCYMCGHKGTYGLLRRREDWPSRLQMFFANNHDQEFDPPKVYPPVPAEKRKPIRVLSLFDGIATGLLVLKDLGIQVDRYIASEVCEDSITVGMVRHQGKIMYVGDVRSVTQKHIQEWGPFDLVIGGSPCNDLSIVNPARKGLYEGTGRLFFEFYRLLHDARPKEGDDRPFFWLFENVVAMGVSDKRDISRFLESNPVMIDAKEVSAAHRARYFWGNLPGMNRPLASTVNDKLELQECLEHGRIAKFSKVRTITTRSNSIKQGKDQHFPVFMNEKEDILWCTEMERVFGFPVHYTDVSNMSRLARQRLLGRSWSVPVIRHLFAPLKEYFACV

SMILES	inhibition [7]	inhibition [8]	EC50 [6]	EC50 [1]	Activity [2]	fold change (FC) [3]	half-life at 1000 µM [4]	EC50 [5]	EC50 ([6]; read-out: EC50)
O=C1c2ccccc2O[C@H](c2ccccc2[N+](=O)[O-])[C@]1(Br)[N+](=O)[O-] (racemic)	–	–	–	5.3 µM	Dose-dependent effect	8.8	0.7 h	12.4 µM	5.1 µM
COc1ccc([N+](=O)[O-])c(C2Oc3ccccc3C(=O)C2(Cl)[N+](=O)[O-])c1 (stereo not given)	inactive	–	–	–	–	–	3.4 h	–	4.4 µM
O=C1c2ccccc2O[C@H](c2ccccc2[N+](=O)[O-])[C@@]1(Br)[N+](=O)[O-] (racemic)	–	–	–	13 µM	Dose-dependent effect	6.1	1.7 h	10.7 µM	3.2 µM
COc1ccc([N+](=O)[O-])c([C@H]2Oc3ccccc3C(=O)[C@@]2(Br)[N+](=O)[O-])c1 (racemic)	–	–	–	18.6 µM	Dose-dependent effect	–	–	–	4.7 µM
O=C1c2ccccc2OC(c2ccccc2[N+](=O)[O-])C1(Cl)[N+](=O)[O-] (stereo not given)	inactive	–	–	–	–	2	1 h	–	4.4 µM
CC1([N+](=O)[O-])C(=O)c2ccccc2OC1c1ccccc1[N+](=O)[O-] (stereo not given)	inactive	–	–	–	–	–	–	–	> 40 µM
COc1ccc([N+](=O)[O-])c([C@H]2Oc3ccccc3C(=O)[C@]2(Br)[N+](=O)[O-])c1 (racemic)	–	–	–	12.9 µM	Dose-dependent effect	–	7 h	8.1 µM	5.3 µM

Now from value to molecule, other results behind:

inhibition [7]	inhibition [8]	EC50 [6]	SMILES	EC50 [1]	Activity [2]	fold change (FC) [3]	half-life at 1000 µM [4]	EC50 [5]	EC50 ([6]; read-out: EC50)
inactive	–	–	O=C1c2ccccc2OC(c2ccccc2[N+](=O)[O-])C1(I)[N+](=O)[O-] (racemic)	–	–	–	> 15 h	–	2.8 µM
inactive	–	–	O=C1c2ccccc2OC(c2ccccc2)C1(Br)[N+](=O)[O-] (stereo not given)	–	–	–	–	–	6.7 µM
inactive	–	–	O=C1c2ccccc2O[C@H](c2ccccc2F)[C@@]1(Br)[N+](=O)[O-] (racemic)	–	–	–	–	–	5.7 µM
–	0%	Not Active	COc1ccc([N+](=O)[O-])c(C2Oc3ccccc3C(=O)C2[N+](=O)[O-])c1 (stereo not given)	–	–	–	–	–	–
inactive	–	–	COc1ccc([N+](=O)[O-])c([C@H]2Oc3ccccc3C(=O)[C@]2(I)[N+](=O)[O-])c1 (racemic)	–	–	–	> 15 h	–	2 µM
–	0%	Not Active	O=C1c2ccccc2OC(c2ccccc2[N+](=O)[O-])C1[N+](=O)[O-] (stereo not given)	–	–	–	–	–	–
–	0%	Not Active	O=C1c2ccccc2OC(c2ccccc2)C1[N+](=O)[O-] (trans isomer)	–	–	–	–	–	–
